Measurements of several laboratories.
Protocols differ between the studies behind these lines.
Read-out: cell growth or viability

Structure (SMILES)	cell line	test	setting	measurement	result
COC(=O)c1ccc(Nc2ccc(-c3ccc(S(N)(=O)=O)cc3)cc2)cc1	BHK-21	MTT	100 µM	viability	68%
CC1=NN(c2ccc(C)c(C)c2)C(=O)/C1=N\Nc1cccc(-c2cccc(C(=O)O)c2)c1O	BHK-21	CCK-8	48 h	CC50	104 µM
COc1cccc2c1C(=O)c1c(O)c3c(c(O)c1C2=O)C[C@@](O)(C(=O)CO)C[C@@H]3O[C@H]1C[C@H](N)[C@H](O)[C@H](C)O1	Vero	MTT	72 h	CC50	9.6 µM
NS(=O)(=O)c1ccc(-c2ccc(Nc3ccc(Cl)cc3)cc2)cc1	BHK-21	MTT	100 µM	viability	60%
Cc1cc(-c2ccc(/N=N/c3ccc4c(S(=O)(=O)O)cc(S(=O)(=O)O)c(N)c4c3O)c(C)c2)ccc1/N=N/c1ccc2c(S(=O)(=O)O)cc(S(=O)(=O)O)c(N)c2c1O	BHK-21	CCK-8	48 h	CC50	242 µM
CNC(=N)NCCC[C@H](N)C(=O)O	RAW264.7	MTT	250 µg/mL, 24 h, LPS-stimulated	viability	> 85%
Cc1cc(C)cc(Nc2ccc(-c3ccc(S(N)(=O)=O)cc3)cc2)c1	BHK-21	MTT	100 µM	viability	88%
O=C1C(=O)c2cccnc2-c2ncccc21	Vero	MTT	72 h	CC50	> 200 µM
Nc1nc2c(ncn2COCCO)c(=O)[nH]1	Vero	MTT	48 h	CC50	320 µM
NC(=NCc1ccccc1)NC(=O)c1nc(Cl)c(N)nc1N	BHK-21	CCK-8	48 h	CC50	44.5 µM
O=C(C1CCCCC1)N1CC(=O)N2CCc3ccccc3C2C1 (centres unmarked)	Vero	MTT	72 h	CC50	> 200 µM
